Measurements published in ChEMBL document CHEMBL1123620, “Renin inhibitors. Statine-containing tetrapeptides with varied hydrophobic carboxy termini” (J Med Chem, 1987).

How the values were obtained:
Renin [1] = target: T1, Renin (Homo sapiens, UniProt P00797); test: Inhibition of human plasma renin at 10e-9 M concentration; settings: read-out: I50
T1 sequence (P00797 whole entry): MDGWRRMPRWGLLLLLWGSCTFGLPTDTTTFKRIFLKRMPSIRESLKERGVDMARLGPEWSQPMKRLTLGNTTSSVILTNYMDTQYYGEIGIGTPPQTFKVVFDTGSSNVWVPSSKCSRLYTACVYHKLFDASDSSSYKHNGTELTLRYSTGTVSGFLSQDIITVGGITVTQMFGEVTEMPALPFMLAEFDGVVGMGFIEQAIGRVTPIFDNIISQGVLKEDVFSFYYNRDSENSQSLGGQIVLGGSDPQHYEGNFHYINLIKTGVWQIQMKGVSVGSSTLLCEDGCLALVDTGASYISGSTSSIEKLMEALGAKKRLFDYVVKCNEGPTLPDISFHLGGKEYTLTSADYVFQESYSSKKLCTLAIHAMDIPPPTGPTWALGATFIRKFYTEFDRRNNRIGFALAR
Summary of the method: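 Human plasma renin acting on endogenous plasma angiotensinogen at pH 7.4 (phosphate), 37°C. Renin and substrate levels were not measured. 8-Hydroxyquinoline or phenylmethanesulfonyl fluoride served as angiotensinase inhibitor. Angiotensin I was measured by radioimmunoassay. I50 values were generally reproducible within ±30%.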

Renin [2] = target: T1, Renin; test: Inhibition of purified human kidney renin, radioimmunoassay using a synthetic tetradecapeptide renin substrate at 10e-9 M concentration
Renin [3] = target: T1, Renin; test: Inhibition of purified human kidney renin, radioimmunoassay using the natural substrate partially pure angiotensinogen at 10e-9 M concentration
Summary of the method: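 Purified human kidney renin (0.02 ng) with 500 ng partially purified human angiotensinogen (0.08 μM, about 1% pure), 60 min at 37°C in 0.1 M citrate phosphate, pH 7.20. Inhibitor added in 10% methanol or DMF. Quenched by boiling for 1 min.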

Renin [4] = target: T1, Renin; test: Inhibition of purified human kidney renin, fluorometric assay using a synthetic tetradecapeptide renin substrate at 10e-9 M concentration
Summary of the method: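 Purified human kidney renin with synthetic tetradecapeptide substrate, read fluorometrically for peptidal amino termini, at 37°C in 0.10 M citrate phosphate, pH 7.20. Ki from linear I/V vs. [I] plots, assuming competitive inhibition. Estimated error ±20%.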

Renin (Sus scrofa) = test: Inhibition of hog kidney renin at 10e-9 M concentration; settings: read-out: I50

SMILES | IC50 (Renin [1]) [nM] | Ki (Renin [2]) [nM] | Ki (Renin [3]) [nM] | Ki (Renin [4]) [nM] | IC50 (Renin (Sus scrofa)) [nM]
C=C1c2ccccc2CC(NC(=O)[C@H](CC(C)C)NC(=O)CC(O)C(CC(C)C)NC(=O)[C@H](Cc2c[nH]cn2)NC(=O)[C@H](Cc2ccccc2)NC(=O)OC(C)(C)C)c2ccccc21 (stereo not given in full) | 569 | 520 | 320 | 120 | 5.8
CC(C)CC(NC(=O)[C@H](Cc1c[nH]cn1)NC(=O)[C@H](Cc1ccccc1)NC(=O)OC(C)(C)C)C(O)CC(=O)N[C@@H](CC(C)C)C(=O)NC(C)C(O)c1ccccc1 (stereo not given in full) | 178 | 36 | 220 | 67 | 480
CC(C)CC(NC(=O)[C@H](Cc1c[nH]cn1)NC(=O)[C@H](Cc1ccccc1)NC(=O)OC(C)(C)C)C(O)CC(=O)N[C@@H](CC(C)C)C(=O)NC1CCN(Cc2ccccc2)CC1 (stereo not given in full) | 127 | 0.04 | 97 | 0.064 | 280
CC(C)CC(NC(=O)[C@H](Cc1cnc[nH]1)NC(=O)[C@H](Cc1ccccc1)NC(=O)OC(C)(C)C)C(O)CC(=O)N[C@@H](CC(C)C)C(=O)NC(C)c1ccccc1 (single isomer, unassigned; (+)) | 49 | 6 | 100 | 19 | 14
